Results as given in paper PMC6720533 (Biomolecules & Therapeutics, 2019).

Columns and labels:
SEM cells [1] = test: WST-1 metabolic activity assay; format: cell-based; conditions: Homo sapiens, 72 h, read-out: metabolic activity
In short: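 Test compound came from a 10 mM DMSO stock. Cells were seeded at 5×10^4/well in triplicate with 5 or 10 μM final compound; controls got matched DMSO. After 72 h at 37°C, 5% CO2, WST-1 was added for a further 3 h. Absorbance was read at 450 nm (reference 620 nm), and metabolic activity given as % of DMSO control.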

SEM cells [2] = test: Proliferation, viable cell count by trypan blue exclusion; format: cell-based, human; conditions: 72 h
In short: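 Human B-ALL (SEM, RS4;11) and T-ALL (Jurkat, CEM) lines were grown with 10% heat-inactivated FBS and penicillin/streptomycin at 37°C, 5% CO2. Cells took test compound at 0.1–5.0 μM (methods: 0.5–5.0 μM) or DMSO for up to 72 h. Viable cells were counted by trypan blue exclusion and expressed relative to control (100%). IC50 came from three separate experiments, each in triplicate.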

RS4;11 cells = test: Cell morphology, May Grünwald Giemsa staining; format: cell-based, human; conditions: 48 h
CEM cells = test: Cell morphology, May Grünwald Giemsa staining; format: cell-based, human; conditions: 2.5 μM, 48 h
cleaved caspase 3 = test: Western blot, RS4; format: cell-based, human; conditions: RS4;11, 2.5 μM and 5.0 μM, 48 h
In short: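 SEM and RS4;11 cells were exposed to 2.5 or 5.0 μM test compound, or DMSO, for 48 h. Lysates of 1–5×10^6 cells were made in RIPA buffer with sonication. Cleaved caspase 3 was detected by western blot on PVDF with near-infrared imaging, using GAPDH as loading control.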

pAKT = test: Western blot, SEM cells; format: cell-based, human; conditions: 2.5 μM or 5.0 μM, 48 h
In short: (§1)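 SEM or RS4;11 cells took DMSO, 2.5 or 5.0 μM test compound for 48 h. Cells (1–5×10^6) were lysed in RIPA buffer with sonication, run on SDS gels, blotted to PVDF and imaged by near-infrared fluorescence. Bands were normalised to GAPDH, and the phospho/total protein ratio was set relative to DMSO control (=1).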

p-p38 = test: Western blot, SEM cells; format: cell-based, human; conditions: 2.5 μM or 5.0 μM, 48 h
In short: as §1

pERK = test: Western blot, RS4; format: cell-based, human; conditions: RS4;11, 2.5 μM or 5.0 μM, 48 h
In short: as §1

ALK = ALK (Homo sapiens, UniProt Q9UM73); test: Kinase activity screening; format: biochemical; conditions: FX-9 at 2.5 μM, ATP at Km (200 μM)
In short: (§2)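 Radiometric substrate-phosphorylation screen covering a panel of 58 human kinases run by a contract service. […] Activity is given as a percentage of mean activity in positive control samples (100%). Values <30% were scored strong hits, 30–70% partial hits and >70% no hit.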

ASK1 = ASK1 (Homo sapiens, UniProt Q99683); test: Kinase activity screening; format: biochemical; conditions: FX-9 at 2.5 μM, ATP at Km (200 μM)
ASK1, sequence (Q99683 whole entry): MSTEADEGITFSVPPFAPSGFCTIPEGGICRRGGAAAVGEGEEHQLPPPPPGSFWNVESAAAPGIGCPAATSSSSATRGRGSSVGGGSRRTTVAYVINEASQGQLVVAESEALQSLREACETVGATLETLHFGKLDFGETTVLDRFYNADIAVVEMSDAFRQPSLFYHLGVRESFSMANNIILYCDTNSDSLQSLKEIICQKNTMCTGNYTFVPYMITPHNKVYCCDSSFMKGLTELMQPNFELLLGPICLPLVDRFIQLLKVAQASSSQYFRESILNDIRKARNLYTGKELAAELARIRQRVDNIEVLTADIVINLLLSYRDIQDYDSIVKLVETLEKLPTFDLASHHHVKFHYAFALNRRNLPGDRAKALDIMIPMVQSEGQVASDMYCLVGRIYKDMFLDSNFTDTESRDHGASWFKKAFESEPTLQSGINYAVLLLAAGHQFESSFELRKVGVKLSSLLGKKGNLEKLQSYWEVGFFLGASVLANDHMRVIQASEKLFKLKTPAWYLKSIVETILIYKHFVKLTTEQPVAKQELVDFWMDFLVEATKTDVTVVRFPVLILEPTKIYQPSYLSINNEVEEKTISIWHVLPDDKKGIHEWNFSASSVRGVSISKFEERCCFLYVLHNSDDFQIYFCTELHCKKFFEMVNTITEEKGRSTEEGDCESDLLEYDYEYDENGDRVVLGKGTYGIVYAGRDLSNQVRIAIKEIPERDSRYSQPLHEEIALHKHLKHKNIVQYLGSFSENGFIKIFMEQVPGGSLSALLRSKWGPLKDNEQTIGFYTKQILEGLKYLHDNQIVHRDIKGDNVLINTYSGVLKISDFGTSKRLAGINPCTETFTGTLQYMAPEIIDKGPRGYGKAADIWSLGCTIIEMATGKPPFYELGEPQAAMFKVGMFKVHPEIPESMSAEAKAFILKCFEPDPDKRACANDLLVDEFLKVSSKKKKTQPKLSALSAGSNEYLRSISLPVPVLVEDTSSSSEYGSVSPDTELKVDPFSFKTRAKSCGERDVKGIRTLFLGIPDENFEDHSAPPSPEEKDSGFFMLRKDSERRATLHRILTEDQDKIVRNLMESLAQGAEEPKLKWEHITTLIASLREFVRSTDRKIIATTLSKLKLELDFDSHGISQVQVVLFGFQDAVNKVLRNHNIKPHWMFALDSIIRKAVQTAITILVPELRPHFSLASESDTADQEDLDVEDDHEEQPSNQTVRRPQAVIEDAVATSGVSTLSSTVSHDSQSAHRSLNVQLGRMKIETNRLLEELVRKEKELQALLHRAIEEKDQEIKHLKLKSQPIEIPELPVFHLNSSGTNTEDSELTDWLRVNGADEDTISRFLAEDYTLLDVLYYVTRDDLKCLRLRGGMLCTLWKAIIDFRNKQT
In short: as §2

CDK9/cyclin T1 = CDK9/cyclin T1 (Homo sapiens, UniProt P50750); test: Kinase activity screening; format: biochemical; conditions: FX-9 at 2.5 μM, ATP at Km (45 μM)
CDK9/cyclin T1, sequence (P50750 whole entry): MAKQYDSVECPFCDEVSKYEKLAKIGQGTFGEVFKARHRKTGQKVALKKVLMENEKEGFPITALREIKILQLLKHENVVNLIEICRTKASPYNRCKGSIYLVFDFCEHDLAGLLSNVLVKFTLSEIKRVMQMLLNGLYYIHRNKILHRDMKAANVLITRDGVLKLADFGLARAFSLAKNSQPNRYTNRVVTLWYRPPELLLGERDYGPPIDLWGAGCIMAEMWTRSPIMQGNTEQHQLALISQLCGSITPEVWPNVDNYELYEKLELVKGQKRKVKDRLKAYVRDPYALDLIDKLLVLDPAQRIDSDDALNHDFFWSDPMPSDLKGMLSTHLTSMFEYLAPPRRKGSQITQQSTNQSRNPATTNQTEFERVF
CDK9/cyclin T1, sequence (O60563 whole entry partner): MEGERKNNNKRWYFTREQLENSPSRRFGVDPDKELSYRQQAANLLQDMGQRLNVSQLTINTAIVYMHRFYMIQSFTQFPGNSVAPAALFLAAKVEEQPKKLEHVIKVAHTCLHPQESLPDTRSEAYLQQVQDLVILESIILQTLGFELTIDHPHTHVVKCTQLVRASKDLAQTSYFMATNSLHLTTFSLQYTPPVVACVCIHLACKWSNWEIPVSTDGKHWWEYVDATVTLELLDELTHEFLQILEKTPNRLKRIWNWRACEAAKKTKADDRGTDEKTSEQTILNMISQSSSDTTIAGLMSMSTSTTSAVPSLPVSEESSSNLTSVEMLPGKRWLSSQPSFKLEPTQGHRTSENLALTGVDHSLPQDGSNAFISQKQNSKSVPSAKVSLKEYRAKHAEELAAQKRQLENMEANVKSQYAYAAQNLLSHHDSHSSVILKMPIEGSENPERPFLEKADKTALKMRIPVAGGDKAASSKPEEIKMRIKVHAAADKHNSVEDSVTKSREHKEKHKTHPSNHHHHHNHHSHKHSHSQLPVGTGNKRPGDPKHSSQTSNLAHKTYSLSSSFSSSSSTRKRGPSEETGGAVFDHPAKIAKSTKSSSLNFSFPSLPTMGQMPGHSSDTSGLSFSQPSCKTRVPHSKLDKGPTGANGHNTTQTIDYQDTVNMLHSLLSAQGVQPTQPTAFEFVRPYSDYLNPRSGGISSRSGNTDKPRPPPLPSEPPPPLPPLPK
In short: as §2

CHK1 = CHK1 (Homo sapiens, UniProt O14757); test: Kinase activity screening; format: biochemical; conditions: FX-9 at 2.5 μM, ATP at Km (90 μM)
In short: as §2

EphA5 = EphA5 (Homo sapiens, UniProt P54756); test: Kinase activity screening; format: biochemical; conditions: FX-9 at 2.5 μM, ATP at Km (10 μM)
In short: as §2

EphB4 = EphB4 (Homo sapiens, UniProt P54760); test: Kinase activity screening; format: biochemical; conditions: FX-9 at 2.5 μM, ATP at Km (10 μM)
In short: as §2

GSK3β = GSK3β (Homo sapiens, UniProt P49841); test: Kinase activity screening; format: biochemical; conditions: FX-9 at 2.5 μM, ATP at Km (15 μM)
In short: as §2

IGF-1R = IGF-1R (Homo sapiens, UniProt P08069); test: Kinase activity screening; format: biochemical; conditions: FX-9 at 2.5 μM, ATP at Km (200 μM)
In short: as §2

JAK2 = JAK2 (Homo sapiens, UniProt O60674); test: Kinase activity screening; format: biochemical; conditions: FX-9 at 2.5 μM, ATP at Km (45 μM)
In short: as §2

KDR = KDR (Homo sapiens, UniProt P35968); test: Kinase activity screening; format: biochemical; conditions: FX-9 at 2.5 μM, ATP at Km (90 μM)
KDR, sequence (P35968 20-1356): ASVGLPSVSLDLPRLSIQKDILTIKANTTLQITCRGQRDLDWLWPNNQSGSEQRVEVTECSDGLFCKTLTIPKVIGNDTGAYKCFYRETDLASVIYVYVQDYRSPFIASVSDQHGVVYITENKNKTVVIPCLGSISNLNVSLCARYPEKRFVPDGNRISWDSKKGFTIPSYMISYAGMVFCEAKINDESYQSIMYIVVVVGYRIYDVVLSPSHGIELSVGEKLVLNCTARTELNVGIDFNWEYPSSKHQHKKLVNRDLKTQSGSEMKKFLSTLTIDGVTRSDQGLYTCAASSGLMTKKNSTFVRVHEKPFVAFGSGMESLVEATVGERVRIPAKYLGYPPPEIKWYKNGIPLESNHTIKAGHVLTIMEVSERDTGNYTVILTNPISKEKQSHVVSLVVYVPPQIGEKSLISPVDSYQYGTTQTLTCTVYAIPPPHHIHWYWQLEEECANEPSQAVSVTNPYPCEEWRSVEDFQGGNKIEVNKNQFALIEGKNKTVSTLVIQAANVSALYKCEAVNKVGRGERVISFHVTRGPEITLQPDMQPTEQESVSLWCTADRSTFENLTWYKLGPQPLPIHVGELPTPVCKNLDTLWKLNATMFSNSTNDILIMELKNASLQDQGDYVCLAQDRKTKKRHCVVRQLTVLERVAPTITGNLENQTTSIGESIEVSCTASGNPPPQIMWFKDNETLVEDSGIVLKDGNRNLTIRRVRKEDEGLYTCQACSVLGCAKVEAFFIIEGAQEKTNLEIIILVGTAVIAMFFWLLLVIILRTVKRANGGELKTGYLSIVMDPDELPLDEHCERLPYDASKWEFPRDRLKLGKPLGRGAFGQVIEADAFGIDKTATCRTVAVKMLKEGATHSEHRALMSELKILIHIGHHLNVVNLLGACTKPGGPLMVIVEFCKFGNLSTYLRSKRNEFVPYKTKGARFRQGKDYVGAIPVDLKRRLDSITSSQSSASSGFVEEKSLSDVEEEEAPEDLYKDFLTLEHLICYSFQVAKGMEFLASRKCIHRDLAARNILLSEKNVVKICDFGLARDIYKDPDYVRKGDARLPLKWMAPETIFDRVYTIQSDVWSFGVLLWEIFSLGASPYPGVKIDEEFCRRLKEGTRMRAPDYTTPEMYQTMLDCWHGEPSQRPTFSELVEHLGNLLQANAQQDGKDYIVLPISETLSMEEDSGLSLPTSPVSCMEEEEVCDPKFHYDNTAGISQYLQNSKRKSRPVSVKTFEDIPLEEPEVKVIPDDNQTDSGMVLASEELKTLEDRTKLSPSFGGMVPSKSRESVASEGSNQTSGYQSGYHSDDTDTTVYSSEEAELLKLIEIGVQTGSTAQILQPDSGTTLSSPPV
In short: as §2

MLK1 = MLK1 (Homo sapiens, UniProt P80192); test: Kinase activity screening; format: biochemical; conditions: FX-9 at 2.5 μM, ATP at Km (45 μM)
In short: as §2

Mnk2 = Mnk2 (Homo sapiens, UniProt Q9HBH9); test: Kinase activity screening; format: biochemical; conditions: FX-9 at 2.5 μM, ATP at Km (120 μM)
In short: as §2

PAK2 = PAK2 (Homo sapiens, UniProt Q13177); test: Kinase activity screening; format: biochemical; conditions: FX-9 at 2.5 μM, ATP at Km (90 μM)
PAK2, sequence (Q13177 whole entry): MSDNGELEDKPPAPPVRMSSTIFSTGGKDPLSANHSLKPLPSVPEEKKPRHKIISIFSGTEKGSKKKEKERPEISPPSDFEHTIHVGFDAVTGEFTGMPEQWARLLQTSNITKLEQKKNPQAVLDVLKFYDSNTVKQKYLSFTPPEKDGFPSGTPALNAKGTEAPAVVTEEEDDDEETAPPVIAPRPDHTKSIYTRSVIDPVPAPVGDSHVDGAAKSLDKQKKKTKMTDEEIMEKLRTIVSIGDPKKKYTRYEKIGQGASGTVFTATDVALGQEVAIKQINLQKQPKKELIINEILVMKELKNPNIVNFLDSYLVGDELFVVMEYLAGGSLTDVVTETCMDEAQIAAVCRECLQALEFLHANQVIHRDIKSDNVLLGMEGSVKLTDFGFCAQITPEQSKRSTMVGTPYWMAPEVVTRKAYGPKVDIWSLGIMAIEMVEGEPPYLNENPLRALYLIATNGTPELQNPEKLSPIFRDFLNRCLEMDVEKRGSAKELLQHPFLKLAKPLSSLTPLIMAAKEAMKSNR
In short: as §2

Pim-1 = Pim-1 (Homo sapiens, UniProt P11309); test: Kinase activity screening; format: biochemical; conditions: FX-9 at 2.5 μM, ATP at Km (90 μM)
In short: (§3)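 Radiometric kinase-panel screen of 58 human kinases, measuring substrate phosphorylation. […] Activity is given as % of the mean positive-control kinase activity (100%). Below 30% counts as a strong hit, 30–70% as a partial hit, and above 70% as no hit.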

PKBα = PKBα (Homo sapiens, UniProt P31749); test: Kinase activity screening; format: biochemical; conditions: FX-9 at 2.5 μM, ATP at Km (155 μM)
In short: as §2

PKCα = PKCα (Homo sapiens, UniProt P17252); test: Kinase activity screening; format: biochemical; conditions: FX-9 at 2.5 μM, ATP at Km (45 μM)
In short: as §2

PKG1α = PKG1α (Homo sapiens, UniProt Q13976); test: Kinase activity screening; format: biochemical; conditions: FX-9 at 2.5 μM, ATP at Km (90 μM)
In short: as §3

Plk3 = Plk3 (Homo sapiens, UniProt Q9H4B4); test: Kinase activity screening; format: biochemical; conditions: FX-9 at 2.5 μM, ATP at Km (70 μM)
Plk3, sequence (Q9H4B4 whole entry): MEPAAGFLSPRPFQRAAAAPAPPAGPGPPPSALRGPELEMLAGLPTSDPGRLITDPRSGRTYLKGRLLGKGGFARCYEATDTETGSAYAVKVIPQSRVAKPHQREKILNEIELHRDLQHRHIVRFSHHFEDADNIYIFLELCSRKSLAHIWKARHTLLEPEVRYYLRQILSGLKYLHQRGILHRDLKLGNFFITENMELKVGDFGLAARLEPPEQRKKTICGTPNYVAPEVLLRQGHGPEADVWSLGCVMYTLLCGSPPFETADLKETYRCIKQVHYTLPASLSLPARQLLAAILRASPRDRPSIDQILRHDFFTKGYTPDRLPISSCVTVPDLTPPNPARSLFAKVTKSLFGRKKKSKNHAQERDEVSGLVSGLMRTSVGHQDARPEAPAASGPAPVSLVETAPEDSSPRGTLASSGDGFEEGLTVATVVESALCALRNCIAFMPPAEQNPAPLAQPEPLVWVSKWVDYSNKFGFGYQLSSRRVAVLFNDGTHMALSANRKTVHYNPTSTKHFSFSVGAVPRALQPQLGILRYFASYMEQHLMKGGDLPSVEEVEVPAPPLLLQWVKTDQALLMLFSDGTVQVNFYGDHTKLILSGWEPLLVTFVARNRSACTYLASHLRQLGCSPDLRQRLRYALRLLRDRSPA
In short: as §3

TAK1 = TAK1 (Homo sapiens, UniProt O43318); test: Kinase activity screening; format: biochemical; conditions: FX-9 at 2.5 μM, ATP at Km (45 μM)
In short: as §3

PI3 Kinase (p110a/p85a) = PI3 Kinase (p110a/p85a) (Homo sapiens, UniProt P42336); test: Kinase activity screening; format: biochemical; conditions: FX-9 at 2.5 μM, ATP at Km (200 μM)
In short: as §2

Cc1ccc(-c2cc3ccccc3c(N)n2)cc1 [FX-9, 3-(p-Tolyl)isoquinolin-1-amine]
activity at 5 µM (SEM cells [1]): 1.2%
activity at 10 µM (SEM cells [1]): 0.6%
IC50 (SEM cells [2]; Homo sapiens, read-out: IC50 based on proliferation): 1.46 ± 0.01 µM
Proliferation compared to control cells (=100%) (SEM cells [2]; SEM, 0.5 μM): 69.5%
cellular morphology (light microscopy) (RS4;11 cells; RS4;11, 1.0 μM): increased amount of vacuoles and karyopyknosis
cellular morphology (light microscopy) (RS4;11 cells; RS4;11, 2.5 μM): Extensive cytoplasmic vacuolization, karyopyknosis, and karyolysis
cellular morphology (light microscopy) (CEM cells): Extensive cytoplasmic vacuolization, karyopyknosis, and karyolysis
cleaved caspase 3 protein (western blot) (cleaved caspase 3): increased amount of cleaved caspase 3
pAKT level (western blot) (pAKT): reduced
p-p38 level (western blot) (p-p38): reduced
pERK level (western blot) (pERK): dose dependent increase
Kinase activity (% control) (ALK): 112 % control
Kinase activity (% control) (ASK1): 101 % control
Kinase activity (% control) (CDK9/cyclin T1): 86 % control
Kinase activity (% control) (CHK1): 94 % control
Kinase activity (% control) (EphA5): 98 % control
Kinase activity (% control) (EphB4): 83 % control
Kinase activity (% control) (GSK3β): 88 % control
Kinase activity (% control) (IGF-1R): 89 % control
Kinase activity (% control) (JAK2): 111 % control
Kinase activity (% control) (KDR): 83 % control
Kinase activity (% control) (MLK1): 84 % control
Kinase activity (% control) (Mnk2): 90 % control
Kinase activity (% control) (PAK2): 88 % control
Kinase activity (% control) (Pim-1): 99 % control
Kinase activity (% control) (PKBα): 98 % control
Kinase activity (% control) (PKCα): 99 % control
Kinase activity (% control) (PKG1α): 98 % control
Kinase activity (% control) (Plk3): 99 % control
Kinase activity (% control) (TAK1): 87 % control
Kinase activity (% control) (PI3 Kinase (p110a/p85a)): 101 % control
